Test results taken from the RNAGym collection of RNA variant scans (doi:10.1101/gad.245936.114).
Variants at the floor of the assay were thinned out.

B1: tRNA (parent)
chain: CUCUCGGUAGCCAAGUUGGUUUAAGGCGCAAGACUUUAAUUUAUCACUACGAAAUCUUGAGAUCGGGCGUUCGACUCGCCCCCGGGAGAUUUUUUCCUCGAGCAA

Variants of: B1
Assay: nonsense suppression (GFP-seq) (ratio to wild type); higher = more function; SUP4oc tRNA, yeast GFP reporter sort-seq
Outline: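 Yeast carrying genome-integrated SUP4oc tRNA variants from a library with ~3% random mutations were grown in raffinose/galactose medium with 80 mg/L adenine. Each strain also carried a galactose-driven GFP ochre reporter and RFP. Cells were sorted into GFP/RFP bins, and each bin was Illumina-sequenced (phred ≥30). Nonsense suppression (GFPSEQ) is the bin median GFP/RFP, weighted by each variant's estimated cell share per bin, relative to wild-type SUP4oc; variants needed ≥100 reads and ≥30 cells.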
G6C G15A showed a nonsense suppression of at most 0.026. Variant A9U G10A has a nonsense suppression of 0.0292. A30U G32U C56A U58G gave a nonsense suppression of 1.11. G18A G25U G67C showed a nonsense suppression of at most 0.026. Variant A13C G25A has a nonsense suppression of 0.0288. For G32C A62G C80U, the nonsense suppression was at most 0.026. For U2C A9C C75A, the nonsense suppression was 0.038. With C29U U76A the nonsense suppression was 0.224. Work on C27U A74C yielded a nonsense suppression of 0.0355. With U17C U63A C72G the nonsense suppression was at most 0.026. In the case of C81A A87U, the nonsense suppression is reported as at most 0.026. Work on G7C C12A U71G U76C G88A yielded a nonsense suppression of at most 0.026. With A14G A33G G69C the nonsense suppression was at most 0.026. Work on U16G A30C A31G U55A U57A yielded a nonsense suppression of at most 0.026. For C5A U8C, the nonsense suppression was at most 0.026. C75G G85C showed a nonsense suppression of 0.191. With U4C U22A G86A the nonsense suppression was 0.552. With A87G the nonsense suppression was 1.16. For U55A U76A G86A, the nonsense suppression was at most 0.026. A9C G85U showed a nonsense suppression of 0.04. Work on U4A G85A yielded a nonsense suppression of 0.0324. In the case of A31C G84U, the nonsense suppression is reported as at most 0.026. With A31U A60C the nonsense suppression was 0.0348. Variant C56U A87G has a nonsense suppression of at most 0.026. In the case of U16C G78U, the nonsense suppression is reported as 0.454. With C83U A87U the nonsense suppression was at most 0.026. For U8C C81G, the nonsense suppression was at most 0.026. In the case of U4A A13C U70C C82U, the nonsense suppression is reported as at most 0.026. Work on U2A U4A G7A yielded a nonsense suppression of at most 0.026. U20C G61A showed a nonsense suppression of 0.212. For A24C U58C, the nonsense suppression was 0.034. In the case of G26A C27G, the nonsense suppression is reported as at most 0.026. For U57A G78C, the nonsense suppression was at most 0.026. U4C A9G U22G showed a nonsense suppression of 0.202. G66C G69C G73C G84C showed a nonsense suppression of at most 0.026. G61C showed a nonsense suppression of 1.14. G61U showed a nonsense suppression of 1.03. For A24C, the nonsense suppression was 1.13. A24G gave a nonsense suppression of 0.188. Work on A24G U35G yielded a nonsense suppression of at most 0.026. G61C G78A C79U gave a nonsense suppression of at most 0.026. Work on A9U U55A yielded a nonsense suppression of at most 0.026. U16C C27U showed a nonsense suppression of 0.137. A30U U35G G65U gave a nonsense suppression of at most 0.026. G28C G78C showed a nonsense suppression of at most 0.026. Work on C12G A33U U55C C72A G73A U76C yielded a nonsense suppression of at most 0.026. With A30U C79U the nonsense suppression was 0.144. For U22G G78U, the nonsense suppression was 0.112. For U4C A13G C83U, the nonsense suppression was 0.334. In the case of A60G C75A, the nonsense suppression is reported as 0.976. In the case of U2C C3U C12U G15A, the nonsense suppression is reported as at most 0.026. With U8A U57C G85U the nonsense suppression was at most 0.026. For U20C A54G, the nonsense suppression was 0.052. U20C G59A gave a nonsense suppression of 0.0894. C5A U8C G15C A60C gave a nonsense suppression of at most 0.026. With G10C G26A G65A A87U the nonsense suppression was at most 0.026. For C34G C81A, the nonsense suppression was at most 0.026. G26A U71G showed a nonsense suppression of at most 0.026. With A9G the nonsense suppression was 0.45. U4A C5A showed a nonsense suppression of 0.0374. In the case of U8C U63A, the nonsense suppression is reported as 0.0619. With A62C G67A the nonsense suppression was at most 0.026. A30G C83A showed a nonsense suppression of at most 0.026. With A30G A74G the nonsense suppression was 0.098. In the case of U63A C75G U76C, the nonsense suppression is reported as 1.19. Work on G6U U58G U76C C80G yielded a nonsense suppression of at most 0.026. Work on A54U G84U yielded a nonsense suppression of 0.0565. U22G A54G G73A showed a nonsense suppression of at most 0.026. Variant A9C U20G U21G G86A has a nonsense suppression of at most 0.026. Variant A9U G61A has a nonsense suppression of 0.195. In the case of A24C C75U, the nonsense suppression is reported as 1.18. A14G A74C showed a nonsense suppression of at most 0.026. With U16G C34U the nonsense suppression was at most 0.026. In the case of C5U U20C, the nonsense suppression is reported as at most 0.026. For C27U A30U G85C, the nonsense suppression was at most 0.026. With G7A C81G the nonsense suppression was at most 0.026. C27U G65A gave a nonsense suppression of 0.0374. Variant U16C G73A has a nonsense suppression of 1.22. Variant A13U C75A has a nonsense suppression of 0.866. Work on G69A C82G yielded a nonsense suppression of at most 0.026. Work on U21G yielded a nonsense suppression of 1.04. In the case of U55A G85C, the nonsense suppression is reported as at most 0.026. With G10U A54C G86C the nonsense suppression was at most 0.026. U21C C81U showed a nonsense suppression of 1.14. In the case of U8C G85U, the nonsense suppression is reported as 0.0537. Work on A31C G66C G85U yielded a nonsense suppression of at most 0.026. In the case of G61A C64G, the nonsense suppression is reported as 0.0404. In the case of U2A G19C, the nonsense suppression is reported as at most 0.026. With U4C A24C the nonsense suppression was 1.06. C12U U20G gave a nonsense suppression of 0.455. In the case of U2C G61U, the nonsense suppression is reported as 0.122. With U16G U17C C72A the nonsense suppression was 0.27. Variant U21C C27U has a nonsense suppression of 0.154. Work on C11U A23G A31G U76A yielded a nonsense suppression of at most 0.026. Variant A13G G84C has a nonsense suppression of at most 0.026. Work on A31G C83U yielded a nonsense suppression of 0.0743. With A9C A87G the nonsense suppression was 0.649. Variant G19A A31G has a nonsense suppression of 0.0307. A60C G84C gave a nonsense suppression of 0.0911. Variant U35C C83G has a nonsense suppression of at most 0.026. With A14U U20C A24G C75G the nonsense suppression was at most 0.026. C3U C27G gave a nonsense suppression of 0.0543. Work on C5U A14G U55G yielded a nonsense suppression of at most 0.026. A30U A31G showed a nonsense suppression of 0.25. A13G C75U showed a nonsense suppression of 0.305. With A23G A24C the nonsense suppression was 0.156. C29U U76A G84U showed a nonsense suppression of at most 0.026. Variant C1U U71G has a nonsense suppression of at most 0.026. For G18U A30U G78U, the nonsense suppression was at most 0.026. U8C A54G G59C A62G G84A showed a nonsense suppression of at most 0.026. In the case of C11A A13G, the nonsense suppression is reported as at most 0.026. With A33G C79U the nonsense suppression was 0.0403. G32A U76G showed a nonsense suppression of at most 0.026. A9U U20G gave a nonsense suppression of 0.12. With C75A G85A the nonsense suppression was 1.05. U57A C81G A89G gave a nonsense suppression of at most 0.026. G15C U22G A23C gave a nonsense suppression of at most 0.026. Work on U70C G86A yielded a nonsense suppression of at most 0.026. U4G A31G gave a nonsense suppression of 0.0398. In the case of G61A C68G, the nonsense suppression is reported as 0.0366. C3A U58G U76A gave a nonsense suppression of at most 0.026. For C12U G28U, the nonsense suppression was 0.0705. C5U G6A C11A G25A gave a nonsense suppression of at most 0.026. G85A A87G gave a nonsense suppression of 1.18. In the case of A30C U70C, the nonsense suppression is reported as at most 0.026. With G10A C64G the nonsense suppression was at most 0.026. With G28U U35A the nonsense suppression was at most 0.026. For U2C A89U, the nonsense suppression was at most 0.026. U8A U16G gave a nonsense suppression of 0.0647. Work on A14U A54C C68A G73C G84A yielded a nonsense suppression of 0.202. With U21G C75A the nonsense suppression was 1.06. With A31C A62G G78A the nonsense suppression was at most 0.026. In the case of U16G U70A C82A, the nonsense suppression is reported as at most 0.026. With C1G U20C the nonsense suppression was 0.0266. In the case of C5A U16G G88U, the nonsense suppression is reported as at most 0.026. In the case of A13C U63C, the nonsense suppression is reported as 0.848. Work on U20A C75G G85U yielded a nonsense suppression of 0.154. A30G U71C showed a nonsense suppression of 0.035. G59A G66C showed a nonsense suppression of at most 0.026. In the case of G26C U63G, the nonsense suppression is reported as at most 0.026. In the case of C27G A33U C34G C83G G85A, the nonsense suppression is reported as at most 0.026. With U55C A87C the nonsense suppression was 0.0719. A31G U35A gave a nonsense suppression of 0.0292. Work on A31G U35C yielded a nonsense suppression of 0.0321. Work on U22G C82U yielded a nonsense suppression of 0.913. With G15U C68U G78C C82G G84A the nonsense suppression was at most 0.026. For G61A A89G, the nonsense suppression was 0.0396. For A13U G78A, the nonsense suppression was 0.179. For G7A U70A A89C, the nonsense suppression was at most 0.026. Work on A23G G78U yielded a nonsense suppression of 0.0956. For U2G G85A, the nonsense suppression was at most 0.026. Variant U17A G25C has a nonsense suppression of 0.068. In the case of U22G U63A, the nonsense suppression is reported as 0.939. In the case of U4C G61A, the nonsense suppression is reported as 1.25. C11G G26C A30C gave a nonsense suppression of at most 0.026. In the case of A9G G73U, the nonsense suppression is reported as 0.053. In the case of G10A C11U C64U, the nonsense suppression is reported as at most 0.026. C79A A87C gave a nonsense suppression of at most 0.026. C3G A33U C34U A62G G67C gave a nonsense suppression of at most 0.026. Variant U21A U22G U76A C77A G88A has a nonsense suppression of at most 0.026. For C80A C82U, the nonsense suppression was at most 0.026. Variant C27G C80U C83A has a nonsense suppression of at most 0.026. For U55A C64G, the nonsense suppression was at most 0.026. In the case of U4G C72G, the nonsense suppression is reported as 0.0909. G26U C64G showed a nonsense suppression of at most 0.026. For A33G G61C, the nonsense suppression was 0.034. U63G U76C showed a nonsense suppression of 0.0764.
